Results reported in ChEMBL document CHEMBL3286282, “Synthesis and antiproliferative activity of novobiocin analogues as potential hsp90 inhibitors” (Eur J Med Chem, 2014).
Activity calls are given as the source filed them. The calls are words filed in the database; no cut-off is given here.

Columns and labels:
[1] = target: Heat shock protein HSP 90-beta (Homo sapiens) (UniProt P08238); experiment: Inhibition of HSP90 in human MCF7 cells assessed as ER-alpha degradation at 100 uM after 24 hrs by western blot analysis; type: cell-based
Chain of Heat shock protein HSP 90-beta (Homo sapiens) (P08238 whole entry): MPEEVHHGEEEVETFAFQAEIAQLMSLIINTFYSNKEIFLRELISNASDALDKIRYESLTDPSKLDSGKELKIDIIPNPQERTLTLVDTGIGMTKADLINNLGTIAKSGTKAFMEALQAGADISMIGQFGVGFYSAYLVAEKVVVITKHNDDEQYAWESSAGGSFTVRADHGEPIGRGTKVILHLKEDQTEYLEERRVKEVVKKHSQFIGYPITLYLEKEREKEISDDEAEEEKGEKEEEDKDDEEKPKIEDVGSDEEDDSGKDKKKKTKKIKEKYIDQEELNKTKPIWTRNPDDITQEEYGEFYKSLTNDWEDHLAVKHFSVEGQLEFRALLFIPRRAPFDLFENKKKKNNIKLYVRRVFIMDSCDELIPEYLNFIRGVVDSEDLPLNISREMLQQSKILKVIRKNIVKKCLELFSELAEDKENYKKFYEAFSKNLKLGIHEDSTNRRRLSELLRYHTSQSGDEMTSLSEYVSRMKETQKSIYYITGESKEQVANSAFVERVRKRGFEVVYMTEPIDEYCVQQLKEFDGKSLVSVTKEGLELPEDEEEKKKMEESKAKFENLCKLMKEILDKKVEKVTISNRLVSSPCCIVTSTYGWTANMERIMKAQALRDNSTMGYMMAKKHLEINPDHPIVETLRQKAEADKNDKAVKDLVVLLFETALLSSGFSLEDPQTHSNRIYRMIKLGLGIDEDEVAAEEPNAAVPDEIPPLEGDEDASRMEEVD
In short: (§1)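 MCF-7 cells grown to 50% confluence, exposed to 100 µM for 24 h with or without MG132 (5 µM). Lysed in Tris-HCl pH 7.5/NaCl/EGTA/Triton X-100 buffer with phosphatase and protease inhibitors. 20 µg protein run on SDS-PAGE. ERα probed with D12 monoclonal antibody (1 µg/mL, overnight 4 °C), detected by biotin/avidin-peroxidase. Nonspecific band used as loading control; DMSO as vehicle.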

[2] = Retardation factor of the compound using CH2Cl2/AcOEt at ratio of 9:1 as solvent system; type: physicochemical
MCF7 [3] = experiment: Antiproliferative activity against ER-positive human MCF7 cells assessed as cell viability at 0.1 mM after 72 hrs by MTT assay; type: functional; conditions: MCF7, 72 h, read-out: Activity
In short: (§2)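 MCF-7 (ER-positive) cells in DMEM with 2 mM L-glutamine, penicillin/streptomycin and 10% charcoal-treated FCS, seeded at 2500-5000 cells/well. Drugs added 24 h later in serial dilutions from 10 mM DMSO stocks, then exposed 72 h. MTT (500 µg/mL) for 3 h at 37 °C, formazan dissolved in DMSO, A570 read minus A650. Sextuplicates, three experiments.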

MCF7 [4] = experiment: Growth inhibition of ER-positive human MCF7 cells after 72 hrs by MTT assay; type: functional; conditions: MCF7, 72 h; in short: as §2
[5] = Retardation factor of the compound using CH2Cl2/MeOH at ratio of 9:1 as solvent system; type: physicochemical
[6] = Retardation factor of the compound using CH2Cl2/AcOEt at ratio of 95:5 as solvent system; type: physicochemical
[7] = Retardation factor of the compound using c-hexane/AcOEt at ratio of 8:2 as solvent system; type: physicochemical
[8] = target: Heat shock protein HSP 90-beta (Homo sapiens) (UniProt P08238); experiment: Inhibition of HSP90 in human MCF7 cells assessed as ER-alpha degradation at 100 uM after 24 hrs by western blot analysis in presence of proteasome inhibitor MG132; type: cell-based; in short: as §1
[9] = Retardation factor of the compound using CH2Cl2 as solvent system; type: physicochemical
[10] = Retardation factor of the compound using Et2O as solvent system; type: physicochemical
[11] = Retardation factor of the compound using c-hexane/AcOEt at ratio of 6:4 as solvent system; type: physicochemical

## Cc1c(O)ccc2c(OS(=O)(=O)c3ccc4cccnc4c3)c(NC(=O)c3ccc4c(c3)CCC(C)(C)O4)c(=O)oc12
[1]
  ER-alpha degradation (active/inactive): Active
[2]
  Rf: 0.28
MCF7 [3]
  viability at 100 µM: 22%
MCF7 [4]
  GI50: 64 µM

## COc1c(C#CCN(C)C)cc2c(OS(=O)(=O)c3ccc(C)cc3)c(NC(=O)c3ccc4c(c3)CCC(C)(C)O4)c(=O)oc2c1C
[5]
  Rf: 0.22
MCF7 [3]
  viability at 100 µM: 96%

## C#Cc1cc2c(OS(=O)(=O)c3ccc(C)cc3)c(NC(=O)c3ccc4c(c3)CCC(C)(C)O4)c(=O)oc2c(C)c1OC
[6]
  Rf: 0.5
MCF7 [3]
  viability at 100 µM: 82%

## COc1c(Br)cc2c(OC)c(NC(=O)c3ccc4c(c3)CCC(C)(C)O4)c(=O)oc2c1C
[7]
  Rf: 0.19
[6]
  Rf: 0.59
MCF7 [3]
  viability at 100 µM: 90%

## Cc1ccc(S(=O)(=O)Oc2c(NC(=O)c3ccc4c(c3)CCC(C)(C)O4)c(=O)oc3c(C)c(O)ccc23)cc1
[1]
  ER-alpha degradation (active/inactive): Active
[8]
  inhibition: inactive

## COc1ccc(-c2cc3c(OS(=O)(=O)c4ccc(C)cc4)c(NC(=O)c4ccc5c(c4)CCC(C)(C)O5)c(=O)oc3c(C)c2OC)cc1
[9]
  Rf: 0.27
MCF7 [3]
  viability at 100 µM: 89%

## COc1cc(C#Cc2cc3c(OS(=O)(=O)c4ccc(C)cc4)c(NC(=O)c4ccc5c(c4)CCC(C)(C)O5)c(=O)oc3c(C)c2OC)cc(OC)c1OC
[6]
  Rf: 0.48
MCF7 [3]
  viability at 100 µM: 92%

## Cc1c(O)ccc2c(OS(=O)(=O)c3ccc4ccccc4c3)c(NC(=O)c3ccc4c(c3)CCC(C)(C)O4)c(=O)oc12
[1]
  ER-alpha degradation (active/inactive): Active
[10]
  Rf: 0.3
MCF7 [3]
  viability at 100 µM: 33%
MCF7 [4]
  GI50: 67 µM

## Cc1ccc(S(=O)(=O)Oc2c(NC(=O)c3ccc4c(c3)CCC(C)(C)O4)c(=O)oc3c(C)c(O)c(Br)cc23)cc1
[11]
  Rf: 0.39
MCF7 [3]
  viability at 100 µM: 65%
